≈ marks a conversion by molar mass, not a printed value.
How the values were obtained:
[1] = Cytotoxicity against human macrophages assessed as cell viability after 24 hrs by MTT assay; format: cell-based, Macrophage
Outline: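 Human macrophages in DMEM with 10% FBS and antimycotic, 1.8×10⁴ cells/well. Exposed to 160, 40, 10, 2.5 and 0.25 µg/mL compound (added in 10% DMSO) for 24 h at 37 °C, 5% CO₂. MTT (2.5 mg/mL) added for a further 4 h, formazan dissolved in DMSO.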

Bacillus subtilis = experiment: Antibacterial activity against Bacillus subtilis assessed as survival after 24 hrs by MTT assay; format: functional, organism-based
Outline: (§1)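 Broth microdilution in Mueller-Hinton broth. Cells grown to mid-log phase, diluted 10000-fold, and 10⁶ to 10⁷ CFU inoculated per well. Incubated 37 °C for 24 h. Drug-containing medium then added to final 40, 10, 2.5 and 0.25 µg/mL. After 12 h, MTT in PBS added; 4 h later medium discarded and formazan dissolved in DMSO. A490 read; at least three replicates.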

Bacillus thuringiensis = experiment: Antibacterial activity against Bacillus thuringiensis assessed as survival after 24 hrs by MTT assay; format: functional, organism-based; outline: as §1
Pseudomonas aeruginosa = experiment: Antibacterial activity against Pseudomonas aeruginosa assessed as survival after 24 hrs by MTT assay; format: functional, organism-based; outline: as §1
Escherichia coli = experiment: Antibacterial activity against Escherichia coli assessed as survival after 24 hrs by MTT assay; format: functional, organism-based; outline: as §1
[2] = Inhibition of Escherichia coli FabH overexpressed in Escherichia coli DH10B using holo-ACP as substrate after 1 min
Outline: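 Enzyme was purified by Ni-NTA with imidazole gradient elution and stored in 20 mM Tris pH 7.6, 100 mM NaCl, 1 mM DTT, 20% glycerol. Reaction: 0.5 nM E. coli FabH, 20 mM Na₂HPO₄ pH 7.0, 0.5 mM DTT, 0.25 mM MgCl₂, 2.5 µM holo-ACP, preincubated 1 min. Started with acetyl-CoA, NADH and NADPH mix; ran 19 min. Stopped with ice-cold TCA; ³H incorporation in pellet counted by liquid scintillation. Inhibitors added from DMSO stock, final DMSO ≤2%; IC50 determined.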

[3] = Cytotoxicity against human macrophages assessed as morphological changes at 2.5 to 160 ug/mL after 24 hrs by phase contrast microscopic analysis; format: cell-based; details: macrophage
Outline: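 Human macrophages exposed for 24 h to 2.5, 10, 40 and 160 µg/mL, Giemsa-stained and examined by phase contrast microscopy. Morphology compared with untreated control cells. The minimum cytotoxic concentration is the level causing a microscopically detectable alteration of normal cell morphology.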

| Structure (SMILES) | CC50 at 24 h [1] [µM] | IC50 (Bacillus subtilis) [µg/mL] | IC50 (Bacillus thuringiensis) [µg/mL] | IC50 (Pseudomonas aeruginosa) [µg/mL] | IC50 (Escherichia coli) [µg/mL] | IC50 [2] [µM] | Activity [3] |
| --- | --- | --- | --- | --- | --- | --- | --- |
| CC(O)Cn1c([N+](=O)[O-])cnc1/C=C/c1ccc(Br)cc1 (centres undefined) | 0.55 | 38 (≈ 108 µM) | 56.2 (≈ 160 µM) | 15.2 (≈ 43.2 µM) | 50.8 (≈ 144 µM) | – | – |
| CC(O)Cn1c([N+](=O)[O-])cnc1/C=C/c1ccc([N+](=O)[O-])cc1 (centres undefined) | 0.41 | 32.5 (≈ 102 µM) | 11.7 (≈ 36.8 µM) | 5.9 (≈ 18.5 µM) | 36.8 (≈ 116 µM) | 4.6 | – |
| CC(O)Cn1c([N+](=O)[O-])cnc1/C=C/c1ccc2ccccc2c1 (centres undefined) | 0.79 | 23.5 (≈ 72.7 µM) | 52.2 (≈ 161 µM) | 42.1 (≈ 130 µM) | 108 (≈ 335 µM) | 43.2 | – |
| CC(O)Cn1c([N+](=O)[O-])cnc1/C=C/c1cccc(Br)c1 (centres undefined) | 0.62 | 15.3 (≈ 43.4 µM) | 8.2 (≈ 23.3 µM) | 30.9 (≈ 87.7 µM) | 45.4 (≈ 129 µM) | 10.8 | – |
| CC(O)Cn1c([N+](=O)[O-])cnc1/C=C/c1ccccc1[N+](=O)[O-] (centres undefined) | 1.09 | 12.3 (≈ 38.6 µM) | 72.9 (≈ 229 µM) | 7.4 (≈ 23.2 µM) | 40.3 (≈ 127 µM) | 11 | Non-toxic |
| COc1ccccc1/C=C/c1ncc([N+](=O)[O-])n1CC(C)O (centres undefined) | 0.48 | 10.5 (≈ 34.6 µM) | 19.1 (≈ 63 µM) | 83.8 (≈ 276 µM) | 78.6 (≈ 259 µM) | – | – |
| CC(O)Cn1c([N+](=O)[O-])cnc1/C=C/c1ccccc1F (centres undefined) | 1.41 | 3.4 (≈ 11.7 µM) | 60.3 (≈ 207 µM) | 39.4 (≈ 135 µM) | 72.7 (≈ 250 µM) | – | – |
| CC(O)Cn1c([N+](=O)[O-])cnc1/C=C/c1ccccc1 (centres undefined) | 1.5 | 78.9 (≈ 289 µM) | 45.6 (≈ 167 µM) | 28 (≈ 102 µM) | > 200 | – | – |
| NC[C@H]1O[C@H](O[C@H]2[C@H](O)[C@@H](O[C@H]3O[C@H](CO)[C@@H](O)[C@H](N)[C@H]3O)[C@H](N)C[C@@H]2N)[C@H](O)[C@@H](O)[C@@H]1O [KANAMYCIN] | – | 8.9 (≈ 18.4 µM) | 9.5 (≈ 19.6 µM) | 6.8 (≈ 14 µM) | 47.3 (≈ 97.6 µM) | 6.3 | – |
| CC(O)Cn1c([N+](=O)[O-])cnc1/C=C/c1ccc(Cl)cc1 (centres undefined) | 0.98 | 79.5 (≈ 258 µM) | 52.5 (≈ 171 µM) | 17.6 (≈ 57.2 µM) | 102 (≈ 331 µM) | – | – |
| CC(O)Cn1c([N+](=O)[O-])cnc1/C=C/c1c(F)cccc1Cl (centres undefined) | 0.71 | 112 (≈ 343 µM) | 6.1 (≈ 18.7 µM) | 5.7 (≈ 17.5 µM) | 119 (≈ 365 µM) | – | – |
| COc1ccc(/C=C/c2ncc([N+](=O)[O-])n2CC(C)O)cc1 (centres undefined) | 0.56 | 12.3 (≈ 40.6 µM) | 13.6 (≈ 44.8 µM) | 42.8 (≈ 141 µM) | 46.1 (≈ 152 µM) | 9.5 | – |
| CC(O)Cn1c([N+](=O)[O-])cnc1/C=C/c1ccc(Cl)cc1Cl (centres undefined) | 0.81 | 58.1 (≈ 170 µM) | 18.8 (≈ 54.9 µM) | 8.7 (≈ 25.4 µM) | 111 (≈ 325 µM) | – | – |
| Cc1ccc(/C=C/c2ncc([N+](=O)[O-])n2CC(C)O)cc1 (centres undefined) | 0.86 | 8.9 (≈ 31 µM) | 8.6 (≈ 29.9 µM) | 22.8 (≈ 79.4 µM) | 111 (≈ 388 µM) | 78.8 | – |
| COc1cccc(/C=C/c2ncc([N+](=O)[O-])n2CC(C)O)c1 (centres undefined) | 1.3 | 25.7 (≈ 84.7 µM) | 56.2 (≈ 185 µM) | 6.7 (≈ 22.1 µM) | 181 (≈ 595 µM) | – | – |
| CC(O)Cn1c([N+](=O)[O-])cnc1/C=C/c1cccc([N+](=O)[O-])c1 (centres undefined) | 0.43 | 31.1 (≈ 97.7 µM) | 20.6 (≈ 64.7 µM) | 32.7 (≈ 103 µM) | 38.8 (≈ 122 µM) | 5.1 | – |
| CC(O)Cn1c([N+](=O)[O-])cnc1/C=C/c1ccccc1Cl (centres undefined) | 0.48 | 7.5 (≈ 24.4 µM) | – | 15.4 (≈ 50 µM) | 56.3 (≈ 183 µM) | 11.5 | – |
| CC(O)Cn1c([N+](=O)[O-])cnc1/C=C/c1ccc(N(C)C)cc1 (centres undefined) | 0.68 | 56.5 (≈ 179 µM) | > 200 | 75 (≈ 237 µM) | 108 (≈ 342 µM) | – | – |
| CC(O)Cn1c([N+](=O)[O-])cnc1/C=C/c1ccc(F)cc1 (centres undefined) | 0.42 | 47.1 (≈ 162 µM) | 28.1 (≈ 96.5 µM) | 24.2 (≈ 83.1 µM) | 45.3 (≈ 156 µM) | – | – |
| CC(O)Cn1c([N+](=O)[O-])cnc1/C=C/c1cccc(F)c1 (centres undefined) | 1.03 | 11.8 (≈ 40.5 µM) | 79.2 (≈ 272 µM) | 15 (≈ 51.5 µM) | 120 (≈ 412 µM) | 8.9 | – |
| CC(O)Cn1c([N+](=O)[O-])cnc1/C=C/c1ccccc1Br (centres undefined) | 0.49 | 6 (≈ 17 µM) | 11.4 (≈ 32.4 µM) | 11.1 (≈ 31.5 µM) | 63.6 (≈ 181 µM) | – | – |
| CC(O)Cn1c([N+](=O)[O-])cnc1/C=C/c1cccc(Cl)c1 (centres undefined) | 0.52 | 55.3 (≈ 180 µM) | 21.4 (≈ 69.5 µM) | 35 (≈ 114 µM) | 86.7 (≈ 282 µM) | – | – |
